Source: ChEMBL document CHEMBL1147801, “NK1 antagonists based on seven membered lactam scaffolds” (Bioorg Med Chem Lett, 2006)

Key:
[1] = biological target: Voltage-gated inwardly rectifying potassium channel KCNH2 (Homo sapiens, UniProt Q12809); assay: Displacement of labeled MK-499 from cloned hERG channel expressed in HEK cells; type: cell-based, HEK293
Gerbil, jird [2] = assay: Inhibition of GR-73632-induced foot tapping in gerbil at 3 mg/kg, po after 1 hr; type: functional, Meriones; set-up: Activity: scale not given: the % may be the effect or the level left; settings: for Activity: dose 3 mg/kg; for ED50: Meriones, 1 h, read-out: ID50 (the source's name)
In short: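 Gerbils dosed orally 1 h before central challenge with the NK1 agonist GR73632, with foot-tapping scored. Plasma drug level at 1 h measured by LC–MS/MS after protein precipitation.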

Substance-P receptor = Substance-P receptor (Homo sapiens, UniProt P25103); assay: Displacement of [125I] labeled substance P from human cloned NK1 receptor expressed in CHO cells; type: cell-based
Chain of Substance-P receptor (P25103 whole entry): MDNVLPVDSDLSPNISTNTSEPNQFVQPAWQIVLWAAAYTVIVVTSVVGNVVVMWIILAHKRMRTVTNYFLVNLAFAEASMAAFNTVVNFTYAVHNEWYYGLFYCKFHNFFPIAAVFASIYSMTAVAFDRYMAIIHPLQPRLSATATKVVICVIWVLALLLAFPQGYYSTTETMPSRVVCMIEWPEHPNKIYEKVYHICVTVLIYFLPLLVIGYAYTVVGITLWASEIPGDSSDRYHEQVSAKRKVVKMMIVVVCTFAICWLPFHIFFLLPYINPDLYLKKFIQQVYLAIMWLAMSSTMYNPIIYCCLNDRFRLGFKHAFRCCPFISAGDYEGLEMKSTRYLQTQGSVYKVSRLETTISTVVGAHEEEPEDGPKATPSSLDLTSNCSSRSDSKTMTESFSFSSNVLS
In short: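 Radioligand displacement assay: [¹²⁵I]-labelled substance P bound to cloned human NK1 receptor expressed in CHO cells, measured as the concentration giving IC50; mean ± SD of three determinations.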

[3] = Clearance in rat; type: ADME, organism-based; settings: in vivo
Gerbil, jird [4] = assay: Inhibition of GR-73632-induced foot tapping in po dosed gerbil after 1 hr; type: functional; settings: Meriones, read-out: ID50 (the source's name)
In short: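 Gerbils dosed orally 1 h before central challenge with the NK1 agonist GR73632, with foot-tapping scored. […] Plasma drug level at 1 h measured by LC–MS/MS after protein precipitation.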

[5] = Half life in rat; type: ADME, organism-based; settings: in vivo

Chain of Voltage-gated inwardly rectifying potassium channel KCNH2 (Q12809 whole entry): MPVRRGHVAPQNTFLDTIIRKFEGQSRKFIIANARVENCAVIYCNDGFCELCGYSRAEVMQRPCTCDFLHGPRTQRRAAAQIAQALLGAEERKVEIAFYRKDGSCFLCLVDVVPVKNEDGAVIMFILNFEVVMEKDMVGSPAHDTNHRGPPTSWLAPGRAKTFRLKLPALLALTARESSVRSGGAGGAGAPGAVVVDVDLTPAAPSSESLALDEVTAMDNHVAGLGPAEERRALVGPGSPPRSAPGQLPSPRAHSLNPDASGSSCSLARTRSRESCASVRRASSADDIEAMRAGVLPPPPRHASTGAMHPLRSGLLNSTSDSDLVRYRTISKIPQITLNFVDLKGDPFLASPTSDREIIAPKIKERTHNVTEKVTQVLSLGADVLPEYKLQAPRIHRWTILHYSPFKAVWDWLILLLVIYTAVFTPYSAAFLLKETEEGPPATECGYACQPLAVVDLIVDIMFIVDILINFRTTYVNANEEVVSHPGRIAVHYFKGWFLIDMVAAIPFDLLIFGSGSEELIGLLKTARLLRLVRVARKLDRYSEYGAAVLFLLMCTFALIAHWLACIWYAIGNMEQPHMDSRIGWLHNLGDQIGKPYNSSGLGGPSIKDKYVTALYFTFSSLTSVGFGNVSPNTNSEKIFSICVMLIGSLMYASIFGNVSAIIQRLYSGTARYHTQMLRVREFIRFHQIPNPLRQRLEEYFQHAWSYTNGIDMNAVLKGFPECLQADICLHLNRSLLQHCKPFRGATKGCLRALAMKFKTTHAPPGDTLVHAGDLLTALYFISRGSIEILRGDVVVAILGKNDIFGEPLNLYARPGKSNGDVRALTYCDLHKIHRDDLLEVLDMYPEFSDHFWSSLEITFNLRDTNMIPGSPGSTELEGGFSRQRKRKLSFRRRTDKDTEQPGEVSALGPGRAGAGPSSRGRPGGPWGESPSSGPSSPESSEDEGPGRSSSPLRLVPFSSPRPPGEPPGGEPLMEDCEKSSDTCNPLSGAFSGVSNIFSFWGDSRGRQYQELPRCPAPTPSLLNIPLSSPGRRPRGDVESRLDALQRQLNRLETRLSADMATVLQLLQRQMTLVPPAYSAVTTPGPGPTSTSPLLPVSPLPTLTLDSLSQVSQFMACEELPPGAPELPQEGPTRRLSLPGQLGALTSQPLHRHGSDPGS

| Compound | Ki [1] | Activity (Gerbil, jird [2]) | IC50 (Substance-P receptor) | further results |
| --- | --- | --- | --- | --- |
| C[C@@H](O[C@H]1CCC(=O)N(C)[C@@H](C)[C@@H]1c1ccc(F)cc1)c1cc(C(F)(F)F)cc(C(F)(F)F)c1 | 6700 nM | – | – | – |
| C[C@@H]1C[C@H](O[C@H](C)c2cc(C(F)(F)F)cc(C(F)(F)F)c2)[C@@H](c2ccc(F)cc2)CC(=O)N1 | – | 64% | 0.41 nM | – |
| C[C@@H]1C[C@H](O[C@H](C)c2cc(C(F)(F)F)cc(C(F)(F)F)c2)[C@@H](c2ccc(F)cc2)CNC1=O | 2400 nM | – | 0.23 nM | – |
| C[C@@H](O[C@H]1CCn2c(O)nnc2C[C@@H]1c1ccc(F)cc1)c1cc(C(F)(F)F)cc(C(F)(F)F)c1 | > 9000 nM | – | 0.22 nM | ED50 (Gerbil, jird [2]): 0.8 mg/kg |
| C[C@@H](O[C@H]1CCc2nccn2C[C@@H]1c1ccc(F)cc1)c1cc(C(F)(F)F)cc(C(F)(F)F)c1 | – | 4% | 0.28 nM | – |
| C[C@@H]1C[C@H](O[C@H](C)c2cc(C(F)(F)F)cc(C(F)(F)F)c2)[C@@H](c2ccc(F)cc2)CN(C)C1=O | – | 5% | – | – |
| C[C@@H](O[C@H]1CCNC(=O)C[C@@H]1c1ccc(F)cc1)c1cc(C(F)(F)F)cc(C(F)(F)F)c1 | > 9000 nM | 0% | 0.64 nM | – |
| C[C@@H](O[C@H]1CCn2ccnc2C[C@@H]1c1ccc(F)cc1)c1cc(C(F)(F)F)cc(C(F)(F)F)c1 | 1400 nM | 0% | – | – |
| C[C@@H](O[C@H]1CCC(=O)NC[C@@H]1c1ccc(F)cc1)c1cc(C(F)(F)F)cc(C(F)(F)F)c1 | > 9000 nM | – | 0.14 nM | clearance [3]: 33 mL/min/kg; ED50 (Gerbil, jird [4]): 1.06 mg/kg; half-life [5]: 5.6 h |
| C[C@@H](O[C@H]1CCN(C)C(=O)C[C@@H]1c1ccc(F)cc1)c1cc(C(F)(F)F)cc(C(F)(F)F)c1 | > 9000 nM | – | 0.53 nM | – |
| C[C@@H]1C[C@H](O[C@H](C)c2cc(C(F)(F)F)cc(C(F)(F)F)c2)[C@@H](c2ccc(F)cc2)CC(=O)N1C | > 9000 nM | 8% | 0.49 nM | – |
| C[C@@H]1NC(=O)CC[C@H](O[C@H](C)c2cc(C(F)(F)F)cc(C(F)(F)F)c2)[C@H]1c1ccc(F)cc1 | > 9000 nM | – | – | – |
| C[C@@H](O[C@H]1CCC(=O)N(C)C[C@@H]1c1ccc(F)cc1)c1cc(C(F)(F)F)cc(C(F)(F)F)c1 | – | – | 0.12 nM | ED50 (Gerbil, jird [2]): 0.64 mg/kg |
